Reference: ChEMBL document CHEMBL1781919, “Synthesis and anticonvulsant properties of 1-(amino-N-arylmethanethio)-3-(1-substituted benzyl-2, 3-dioxoindolin-5-yl) urea derivatives” (Eur J Med Chem, 2011)
The source made the active and inactive calls. The rule behind the calls is not given here.

Tests used:
[1] = Octanol-phosphate buffer partition coefficient, log P of the compound; assay type: physicochemical
Summary of the method: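 Octanol and phosphate buffer partition run at room temperature (29 °C). After separation, the phases are membrane-filtered and drug in the aqueous phase is measured by UV. PC = (Ct − Ca)/Ca, where Ct is total drug concentration and Ca is aqueous-phase concentration.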

[2] = test system: Mus musculus; assay: Anticonvulsant activity in mouse assessed as protection against maximal electroshock-induced seizures at 30 mg/kg, ip after 0.5 hrs; assay type: functional, organism-based; set-up: dose 30 mg/kg
Summary of the method: (§1)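 Mouse Test 1: i.p. dosing at 0.01 mL/g. Sets of one, three and one animals receive 30, 100 and 300 mg/kg respectively, each tested at 0.5 h and 4.0 h. Score is N/F, the number of animals protected over the number tested. Screening performed by NINDS following the ADD program protocol.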

[3] = test system: Mus musculus; assay: Anticonvulsant activity in mouse assessed as protection against maximal electroshock-induced seizures at 30 mg/kg, ip after 4 hrs; assay type: functional, organism-based; set-up: dose 30 mg/kg; summary of the method: as §1
[4] = test system: Mus musculus; assay: Anticonvulsant activity in mouse assessed as protection against maximal electroshock-induced seizures at 100 mg/kg, ip after 0.5 hrs; assay type: functional, organism-based; set-up: dose 100 mg/kg; summary of the method: as §1
[5] = test system: Mus musculus; assay: Anticonvulsant activity in mouse assessed as protection against maximal electroshock-induced seizures at 100 mg/kg, ip after 4 hrs; assay type: functional, organism-based; set-up: dose 100 mg/kg; summary of the method: as §1
[6] = test system: Mus musculus; assay: Anticonvulsant activity in mouse assessed as protection against maximal electroshock-induced seizures at 300 mg/kg, ip after 0.5 hrs; assay type: functional, organism-based; set-up: dose 300 mg/kg; summary of the method: as §1
[7] = test system: Mus musculus; assay: Anticonvulsant activity in mouse assessed as protection against maximal electroshock-induced seizures at 300 mg/kg, ip after 4 hrs; assay type: functional, organism-based; set-up: dose 300 mg/kg; summary of the method: as §1
[8] = test system: Mus musculus; assay: Anticonvulsant activity in mouse assessed as protection against subcutaneous pentylenetetrazole-induced seizures at 30 mg/kg, ip after 0.5 hrs; assay type: functional, organism-based; set-up: dose 30 mg/kg
[9] = test system: Mus musculus; assay: Anticonvulsant activity in mouse assessed as protection against subcutaneous pentylenetetrazole-induced seizures at 30 mg/kg, ip after 4 hrs; assay type: functional, organism-based; set-up: dose 30 mg/kg
[10] = test system: Mus musculus; assay: Anticonvulsant activity in mouse assessed as protection against subcutaneous pentylenetetrazole-induced seizures at 100 mg/kg, ip after 0.5 hrs; assay type: functional, organism-based; set-up: dose 100 mg/kg
[11] = test system: Mus musculus; assay: Anticonvulsant activity in mouse assessed as protection against subcutaneous pentylenetetrazole-induced seizures at 100 mg/kg, ip after 4 hrs; assay type: functional, organism-based; set-up: dose 100 mg/kg
[12] = test system: Mus musculus; assay: Anticonvulsant activity in mouse assessed as protection against subcutaneous pentylenetetrazole-induced seizures at 300 mg/kg, ip after 0.5 hrs; assay type: functional, organism-based; set-up: dose 300 mg/kg
[13] = test system: Mus musculus; assay: Anticonvulsant activity in mouse assessed as protection against subcutaneous pentylenetetrazole-induced seizures at 300 mg/kg, ip after 4 hrs; assay type: functional, organism-based; set-up: dose 300 mg/kg
[14] = test system: Mus musculus; assay: Neurotoxicity in mouse assessed as minimum motor impairment at 30 mg/kg, ip after 0.5 hrs by rotarod test; assay type: toxicity, organism-based; set-up: dose 30 mg/kg, route intraperitoneal; conditions: in vivo
Summary of the method: (§2)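 Rotorod test for minimal motor impairment in mice given 30, 100 or 300 mg/kg i.p. at 0.01 mL/g, using sets of one, three and one animals, at 0.5 h and 4.0 h. Animals are observed at each dose and time. Score is N/F, the number showing toxicity over the number tested.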

[15] = test system: Mus musculus; assay: Neurotoxicity in mouse assessed as minimum motor impairment at 30 mg/kg, ip after 4 hrs by rotarod test; assay type: toxicity, organism-based; set-up: dose 30 mg/kg, route intraperitoneal; conditions: in vivo; summary of the method: as §2
[16] = test system: Mus musculus; assay: Neurotoxicity in mouse assessed as minimum motor impairment at 100 mg/kg, ip after 0.5 hrs by rotarod test; assay type: toxicity, organism-based; set-up: dose 100 mg/kg, route intraperitoneal; conditions: in vivo; summary of the method: as §2
[17] = test system: Mus musculus; assay: Neurotoxicity in mouse assessed as minimum motor impairment at 100 mg/kg, ip after 4 hrs by rotarod test; assay type: toxicity, organism-based; set-up: dose 100 mg/kg, route intraperitoneal; conditions: in vivo; summary of the method: as §2
[18] = test system: Mus musculus; assay: Neurotoxicity in mouse assessed as minimum motor impairment at 300 mg/kg, ip after 0.5 hrs by rotarod test; assay type: toxicity, organism-based; set-up: dose 300 mg/kg, route intraperitoneal; conditions: in vivo; summary of the method: as §2
[19] = test system: Mus musculus; assay: Neurotoxicity in mouse assessed as minimum motor impairment at 300 mg/kg, ip after 4 hrs by rotarod test; assay type: toxicity, organism-based; set-up: dose 300 mg/kg, route intraperitoneal; conditions: in vivo; summary of the method: as §2

SMILES | logP [1] | Activity [2] | Activity [3] | Activity [4] | Activity [5] | Activity [6] | Activity [7] | Activity [8] | Activity [9] | Activity [10] | Activity [11] | Activity [12] | Activity [13] | Activity [14] | Activity [15] | Activity [16] | Activity [17] | Activity [18] | Activity [19]
Cc1ccc(NC(=S)NC(=O)Nc2ccc3c(c2)C(=O)C(=O)N3Cc2ccccc2Cl)cc1 | 3.73 | inactive | inactive | inactive | inactive | inactive | inactive | inactive | inactive | inactive | inactive | inactive | inactive | Non-toxic | Non-toxic | Non-toxic | Non-toxic | Non-toxic | Non-toxic
O=C(NC(=S)Nc1ccccc1Cl)Nc1ccc2c(c1)C(=O)C(=O)N2Cc1ccccc1 | 3.01 | inactive | inactive | inactive | inactive | inactive | inactive | inactive | inactive | inactive | inactive | inactive | inactive | Non-toxic | Non-toxic | Non-toxic | Non-toxic | Non-toxic | Non-toxic
O=C(NC(=S)Nc1ccccc1)Nc1ccc2c(c1)C(=O)C(=O)N2Cc1ccccc1 | 2.48 | inactive | inactive | inactive | inactive | inactive | inactive | inactive | inactive | inactive | inactive | inactive | inactive | Non-toxic | Non-toxic | Non-toxic | Non-toxic | Non-toxic | Non-toxic
Cc1ccc(NC(=S)NC(=O)Nc2ccc3c(c2)C(=O)C(=O)N3Cc2ccccc2)cc1 | 2.96 | inactive | inactive | inactive | inactive | inactive | inactive | inactive | inactive | inactive | inactive | inactive | inactive | Non-toxic | Non-toxic | Non-toxic | Non-toxic | Non-toxic | Non-toxic
Cc1ccccc1NC(=S)NC(=O)Nc1ccc2c(c1)C(=O)C(=O)N2Cc1ccccc1 | 2.98 | inactive | inactive | inactive | inactive | inactive | inactive | inactive | inactive | inactive | inactive | inactive | inactive | Non-toxic | Non-toxic | Non-toxic | Non-toxic | Non-toxic | Non-toxic
COc1ccccc1NC(=S)NC(=O)Nc1ccc2c(c1)C(=O)C(=O)N2Cc1ccccc1 | 2.38 | inactive | inactive | inactive | inactive | Active | Active | inactive | inactive | inactive | inactive | inactive | inactive | Non-toxic | Non-toxic | Non-toxic | Non-toxic | Non-toxic | Non-toxic
Cc1cccc(NC(=S)NC(=O)Nc2ccc3c(c2)C(=O)C(=O)N3Cc2ccccc2)c1 | 2.92 | inactive | inactive | inactive | inactive | inactive | inactive | inactive | inactive | inactive | inactive | inactive | inactive | Non-toxic | Non-toxic | Non-toxic | Non-toxic | Non-toxic | Non-toxic

Further lines, with some results ahead:

logP [1] | SMILES | Activity [2] | Activity [3] | Activity [4] | Activity [5] | Activity [6] | Activity [7] | Activity [8] | Activity [9] | Activity [10] | Activity [11] | Activity [12] | Activity [13] | Activity [14] | Activity [15] | Activity [16] | Activity [17] | Activity [18] | Activity [19]
3.19 | COc1cccc(NC(=S)NC(=O)Nc2ccc3c(c2)C(=O)C(=O)N3Cc2ccccc2Cl)c1 | inactive | inactive | inactive | inactive | inactive | inactive | inactive | inactive | inactive | inactive | inactive | inactive | Non-toxic | Non-toxic | Non-toxic | Non-toxic | Non-toxic | Non-toxic
2.4 | COc1cccc(NC(=S)NC(=O)Nc2ccc3c(c2)C(=O)C(=O)N3Cc2ccccc2)c1 | inactive | inactive | inactive | inactive | inactive | inactive | inactive | inactive | inactive | inactive | inactive | inactive | Non-toxic | Non-toxic | Non-toxic | Non-toxic | Non-toxic | Non-toxic
3.72 | Cc1cccc(NC(=S)NC(=O)Nc2ccc3c(c2)C(=O)C(=O)N3Cc2ccccc2Cl)c1 | inactive | inactive | inactive | inactive | inactive | Active | inactive | inactive | inactive | inactive | inactive | Active | Non-toxic | Non-toxic | Non-toxic | Non-toxic | Non-toxic | Non-toxic
3.18 | COc1ccccc1NC(=S)NC(=O)Nc1ccc2c(c1)C(=O)C(=O)N2Cc1ccccc1Cl | inactive | inactive | inactive | inactive | inactive | inactive | inactive | inactive | inactive | inactive | inactive | inactive | Non-toxic | Non-toxic | Non-toxic | Non-toxic | Non-toxic | Non-toxic
